Experimental data from ChEMBL document CHEMBL1157473, “Identification of 4-benzylamino-2-[(4-morpholin-4-ylphenyl)amino]pyrimidine-5-carboxamide derivatives as potent and orally bioavailable STAT6 inhibitors” (Bioorg Med Chem, 2008).

Tests used:
[1] = target: T1, Signal transducer and activator of transcription 6 (Homo sapiens, UniProt P42226); assay: Inhibition of STAT6 activation in FW4 reporter cells; type: cell-based
T1 sequence (P42226 whole entry): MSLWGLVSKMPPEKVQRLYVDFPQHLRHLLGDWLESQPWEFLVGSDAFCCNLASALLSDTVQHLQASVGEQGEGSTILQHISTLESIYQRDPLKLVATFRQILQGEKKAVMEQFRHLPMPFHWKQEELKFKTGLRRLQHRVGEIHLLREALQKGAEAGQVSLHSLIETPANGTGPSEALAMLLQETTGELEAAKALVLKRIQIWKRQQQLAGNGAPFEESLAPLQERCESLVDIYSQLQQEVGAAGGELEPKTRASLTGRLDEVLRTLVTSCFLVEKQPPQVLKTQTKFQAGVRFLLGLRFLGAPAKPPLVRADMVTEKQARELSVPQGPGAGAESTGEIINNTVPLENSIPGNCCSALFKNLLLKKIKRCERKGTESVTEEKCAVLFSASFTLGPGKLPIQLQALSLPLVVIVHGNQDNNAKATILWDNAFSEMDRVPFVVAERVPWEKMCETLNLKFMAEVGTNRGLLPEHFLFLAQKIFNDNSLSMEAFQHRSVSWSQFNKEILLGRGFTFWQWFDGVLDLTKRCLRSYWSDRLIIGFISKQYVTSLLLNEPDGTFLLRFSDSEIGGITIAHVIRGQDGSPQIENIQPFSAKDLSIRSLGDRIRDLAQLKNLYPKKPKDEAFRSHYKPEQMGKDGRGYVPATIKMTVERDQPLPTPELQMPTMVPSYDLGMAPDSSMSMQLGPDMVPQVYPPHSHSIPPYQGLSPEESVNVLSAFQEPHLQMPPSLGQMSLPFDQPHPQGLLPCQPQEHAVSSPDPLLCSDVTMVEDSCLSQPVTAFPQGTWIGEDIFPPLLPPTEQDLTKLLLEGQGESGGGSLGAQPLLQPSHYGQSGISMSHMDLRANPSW

[2] = Dissociation constant, pKa of the compound; type: physicochemical
[3] = Oral bioavailability in BALB/c mouse at 10 mg/kg; type: ADME, organism-based; settings: in vivo
Method in brief: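 Oral dose of 10 mg/kg in 0.5% methylcellulose (10 mL/kg) to overnight-fasted 8-week-old female Balb/c mice, against a 1 mg/kg iv dose. Blood was sampled from the vena cava at 0.25 to 24 h. Plasma was assayed by solid-phase extraction and HPLC-MS-MS.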

[4] = Half life in BALB/c mouse at 1 mg/kg, iv; type: ADME, organism-based; parameters: dose 1 mg/kg, route intravenous; settings: in vivo
Method in brief: (§1)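 Overnight-fasted 8-week-old female Balb/c mice were given 1 mg/kg by tail-vein injection at 10 mL/kg, in a Cremophor EL/saline-based vehicle. Plasma was extracted by solid-phase extraction and analysed by HPLC-MS-MS.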

[5] = Volume of distribution in BALB/c mouse at 1 mg/kg, iv; type: ADME, organism-based; parameters: dose 1 mg/kg, route intravenous; settings: in vivo; method in brief: as §1
[6] = Clearance in BALB/c mouse at 1 mg/kg, iv; type: ADME, organism-based; parameters: dose 1 mg/kg, route intravenous; settings: in vivo; method in brief: as §1
[7] = Oral bioavailability in BALB/c mouse at 3 mg/kg; type: ADME, organism-based; settings: in vivo
Method in brief: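 Mice were 8-week-old female Balb/c, fasted overnight, given 3 mg/kg po in 0.5% methylcellulose (10 mL/kg), with 1 mg/kg iv as reference. Vena cava blood was collected at 0.25 to 24 h. Plasma was extracted by solid-phase extraction and quantified by HPLC-MS-MS.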

Row | SMILES | IC50 [1] | further results
1 | NC(=O)c1cnc(Nc2ccc(CCO)cc2)nc1NCc1ccccc1 | 95 nM | 
2 | Oc1c(Cl)cccc1Cl [2,6-DICHLOROPHENOL] |  | pKa [2]: 7.15
3 | NC(=O)c1cnc(Nc2ccc(N3CCOCC3)cc2)nc1NCc1ccccc1N | 310 nM | 
4 | Oc1ccccc1Cl [2-CHLOROPHENOL] |  | pKa [2]: 9.13
5 | NC(=O)c1cnc(Nc2ccc(N3CCOCC3)cc2)nc1NCc1cc(F)cc(F)c1F | 1.8 nM | 
6 | NC(=O)c1cnc(NCCc2cc(Cl)c(O)c(Cl)c2)nc1NCc1ccccc1 | 61 nM | bioavailability [3]: 1%; half-life [4]: 3.6 min; Vd [5]: 0.931 L/kg; clearance [6]: 168 mL/min/kg
7 | NC(=O)c1cnc(Nc2ccc(N3CCOCC3)cc2)nc1NCc1ccccc1 |  | half-life [4]: 45.6 min; bioavailability [7]: 30%; Vd [5]: 3.91 L/kg; clearance [6]: 59.6 mL/min/kg
8 | NC(=O)c1cnc(Nc2ccc(N3CCOCC3)cc2)nc1NCc1cccc(Cl)c1 | 36 nM | 
9 | NC(=O)c1cnc(Nc2ccc(N3CCOCC3)cc2)nc1NCc1cccc(F)c1F | 2.1 nM | 
10 | NC(=O)c1cnc(Nc2ccc(N3CCOCC3)cc2)nc1NCc1cccc(C(F)(F)F)c1 | 130 nM | 
11 | NC(=O)c1cnc(Nc2ccc(N3CCOCC3)cc2)nc1NCc1ccccc1F | 1.4 nM | 
12 | COc1ccccc1CNc1nc(Nc2ccc(N3CCOCC3)cc2)ncc1C(N)=O | 8.2 nM | 
13 | NC(=O)c1cnc(Nc2ccc(N3CCNCC3)cc2)nc1NCc1ccccc1 | 7 nM | 
14 | CSc1ccccc1CNc1nc(Nc2ccc(N3CCOCC3)cc2)ncc1C(N)=O | 23 nM | 
15 | NC(=O)c1cnc(Nc2ccc(N3CCOCC3)cc2)nc1NCc1cccc(F)c1 | 1.8 nM | 
16 | NC(=O)c1cnc(Nc2ccc(N3CCCC3)cc2)nc1NCc1ccccc1 | 650 nM | 
17 | NC(=O)c1cnc(Nc2ccc(N3CCOCC3)cc2)nc1NCc1ccc(F)cc1F | 310 nM | 
18 | NC(=O)c1cnc(Nc2ccc(CCCO)cc2)nc1NCc1ccccc1 | 81 nM | 

Row | SMILES | IC50 [1] | further results
19 | NC(=O)c1cnc(Nc2ccc(N3CCOCC3)cc2)nc1NCc1ccccc1O | 22 nM | 
20 | NC(=O)c1cnc(Nc2ccc(N3CCOCC3)cc2)nc1NCc1cccc(O)c1 | 19 nM | 
21 | CC(=O)Nc1ccccc1CNc1nc(Nc2ccc(N3CCOCC3)cc2)ncc1C(N)=O | 5200 nM | 
22 | COc1cccc(CNc2nc(Nc3ccc(N4CCOCC4)cc3)ncc2C(N)=O)c1 | 25 nM | 
23 | NC(=O)c1cnc(Nc2ccc(N3CCOCC3)cc2)nc1NCc1cc(F)cc(F)c1 | 5.5 nM | 
24 | CN1CCN(c2ccc(Nc3ncc(C(N)=O)c(NCc4ccccc4)n3)cc2)CC1 | 6.2 nM | 
25 | Cc1ccccc1CNc1nc(Nc2ccc(N3CCOCC3)cc2)ncc1C(N)=O | 11 nM | 
26 | NC(=O)c1cnc(Nc2ccc(N3CCOCC3)cc2)nc1NCc1ccc(F)cc1 | 650 nM | 
27 | NC(=O)c1cnc(Nc2ccc(N3CCC(O)C3)cc2)nc1NCc1ccccc1 (stereo not drawn) | 98 nM | 
28 | NC(=O)c1cnc(Nc2ccc(N3CCOCC3)cc2)nc1NCc1ccccc1[N+](=O)[O-] | 38 nM | 
29 | NC(=O)c1cnc(Nc2ccc(N3CCCCC3)cc2)nc1NCc1ccccc1 | 120 nM | 
30 | NC(=O)c1cnc(Nc2ccc(N3CCOCC3)cc2)nc1NCc1ccccc1C(F)(F)F | 25 nM | 
31 | CN1CCC(c2ccc(Nc3ncc(C(N)=O)c(NCc4ccccc4)n3)cc2)CC1 | 17 nM | 
32 | NC(=O)c1cnc(Nc2ccc(N3CCC(O)CC3)cc2)nc1NCc1ccccc1 | 16 nM | 
33 | NC(=O)c1cnc(Nc2ccc(N3CCOCC3)cc2)nc1NCc1ccccc1Cl | 7.9 nM | 
34 | CS(=O)(=O)c1ccccc1CNc1nc(Nc2ccc(N3CCOCC3)cc2)ncc1C(N)=O | 2000 nM | 
35 | NC(=O)c1cnc(Nc2ccc(N3CCOCC3)cc2)nc1NCc1c(F)cccc1F | 2.2 nM | 
36 | NC(=O)c1cnc(Nc2ccc(N3CCOCC3)cc2)nc1NCc1cc(F)ccc1F | 1.6 nM | 
